The structures appear in SMILES notation. Bounds are passed on as bounds.

What is called IC50 is the concentration needed to halve the response being measured.

Type in all cases: functional, cell-based
Experiment [1] deals with SK-OV-3. As to the kind of experiment: Cytotoxicity against human SKOV3 cells by MTT assay. In short, it runs like this:
(§1)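 Colorimetric MTT assay on human cancer lines: HCT-8 colon, HepG2 hepatoma, BGC-823 gastric, A549 lung epithelial and SKOV3 ovarian. Paclitaxel was the positive control. IC50 was reported.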
(Formazan colour is commonly taken as a measure of viable cells.)

The test system of experiment [2] is BGC-823. As to the kind of experiment: Cytotoxicity against human BGC823 cells by MTT assay. In short, it runs like this:
as §1

Experiment [3] has as its system HCT-8. As to the kind of experiment: Cytotoxicity against human HCT8 cells by MTT assay. An outline of the steps: as §1
Experiment [4] has as its system HepG2. As to the kind of experiment: Cytotoxicity against human HepG2 cells by MTT assay. An outline of the steps:
as §1

Experiment [5] deals with A549. As to the kind of experiment: Cytotoxicity against human A549 cells by MTT assay. In short, it runs like this:
as §1

Experiment [6] can be described thus: Antiinflammatory activity in rat polymorphonuclear leukocytes assessed as inhibition of LPS-stimulated nitric oxide production after 20 mins by Griess method. An outline of the steps:
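Rat polymorphonuclear leukocytes were stimulated with LPS, and nitric oxide in the culture supernatant was measured by Griess reaction. Supernatant or sodium nitrite standard was mixed 1:1 with Griess reagent (0.1% N-(1-naphthyl)ethylenediamine dihydrochloride plus 1% sulfanilamide in 5% phosphoric acid, combined within 1 h of preparation). After 20 min at room temperature, absorbance was read at 540 nm. Dexamethasone was the positive control. IC50 was reported.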
A general note: Griess reagent forms a coloured azo dye with nitrite.

Take `COC(=O)[C@@H](C)[C@@H]1C[C@H]2OC(=O)[C@H](OC(=O)C=C(C)C)[C@H]3[C@]4(C(=O)OC)OC[C@]23[C@H]([C@@H](O)[C@@H]4O)[C@@]1(C)CC(=O)O`: the IC50 in experiment [1], in experiment [2], in experiment [3], in experiment [4] and in experiment [5] was over 10 µM in each case.

With `COC(=O)C[C@]1(C)[C@H]2[C@@H](O)[C@H](O)[C@@]3(C(=O)OC)OC[C@@]24[C@@H](C[C@H]1C(C)=O)OC(=O)[C@H](OC(=O)C=C(C)C)[C@@H]34` [BRUCEANIC ACID E METHYL ESTER], the IC50 in experiment [1], in experiment [2], in experiment [3], in experiment [4] and in experiment [5] was over 10 µM each time.

For the compound `COC(=O)[C@@]12OC[C@]34[C@H]([C@@H](O)[C@@H]1O)[C@@](C)(CC(=O)O)[C@H](C(C)=O)C[C@H]3OC(=O)[C@H](OC(=O)C=C(C)C)[C@@H]24` [BRUCEANIC ACID E], the half-inhibitory concentration (IC50) in experiment [1], in experiment [2], in experiment [3], in experiment [4] and in experiment [5] was over 10 µM throughout.

For `CC(=O)[C@@H]1C[C@H]2OC(=O)[C@H](OC(=O)C=C(C)C)[C@H]3[C@]4(C(=O)O)OC[C@]23[C@H]([C@@H](O)[C@@H]4O)[C@@]1(C)CC(=O)O` [BRUCEANIC ACID F], the IC50 in experiment [1], in experiment [2], in experiment [3], in experiment [4] and in experiment [5] was over 10 µM in each case.

As to `COC(=O)[C@]12OC[C@@]34[C@H](C[C@H]5[C@H](C)C(=O)C(O[C@@H]6O[C@H](CO)[C@@H](O)[C@H](O)[C@H]6O)=C[C@]5(C)[C@H]3[C@@H](O)[C@@H]1O)OC(=O)[C@H](OC(=O)/C=C(\C)C(C)C)[C@@H]24` [BRUCEANTINOSIDE A], the 50% inhibitory concentration (IC50) in experiment [1], in experiment [2], in experiment [3], in experiment [4] and in experiment [5] was over 10 µM each time.

Turning to `COC(=O)[C@@]12OC[C@]34[C@H]([C@@H](O)[C@@H]1O)[C@@]1(C)CC(=O)C(O)=C(C)[C@@H]1C[C@H]3OC(=O)[C@H](OC(C)=O)[C@@H]24` [BRUCEINE B], the IC50 in experiment [1] was 0.12 µM; in experiment [2], 0.81 µM; in experiment [3], 2 µM; in experiment [4], 0.81 µM; in experiment [5], 1.3 µM; in experiment [6], 1.9 µM.

Take `CC1=CC(=O)[C@@H](O)[C@]2(C)[C@H]3[C@@H](O)[C@H](O)[C@]4(C)OC[C@@]35[C@@H](C[C@@H]12)OC(=O)[C@H](O)[C@]54O` [BRUCEINE D]: the IC50 in experiment [1] is 0.76 µM; in experiment [2], 1.2 µM; in experiment [3], 2 µM; in experiment [4], 1.2 µM; in experiment [5] it was 3.9 µM.

Consider `CC1=C[C@H](O)[C@@H](O)[C@]2(C)[C@H]3[C@@H](O)[C@H](O)[C@@]4(C)OC[C@@]35[C@@H](C[C@@H]12)OC(=O)[C@H](O)[C@]54O` [BRUCEINE E], for which the IC50 in experiment [1] was 2.2 µM; in experiment [2] it was 2.2 µM; in experiment [3] it was 6.7 µM; in experiment [4], 2.9 µM; in experiment [5], over 10 µM; in experiment [6], 5 µM.

With `CC1=CC(=O)[C@@H](O)[C@]2(C)[C@H]3[C@@H](O)[C@H](O)[C@@]4(CO)OC[C@@]35[C@@H](C[C@@H]12)OC(=O)[C@H](O)[C@]54O` [BRUCEINE H], the half-inhibitory concentration (IC50) in experiment [1] was determined as 0.33 µM; in experiment [2] it was 2.1 µM; in experiment [3] it was 1.3 µM; in experiment [4] it was 2.8 µM; in experiment [5] it was 9.3 µM.

Consider `COC(=O)[C@@]12OC[C@]34[C@H]([C@@H](O)[C@@H]1O)[C@@]1(C)C=C(O[C@@H]5O[C@H](CO)[C@@H](O)[C@H](O)[C@H]5O)C(=O)[C@@H](C)[C@@H]1C[C@H]3OC(=O)[C@H](OC(=O)C=C(C)C)[C@@H]24` [BRUCEOSIDE A], for which the IC50 in experiment [1], in experiment [2], in experiment [3], in experiment [4] and in experiment [5] was over 10 µM each time.

Turning to `COC(=O)[C@@]12OC[C@@]34[C@@H](CC5=C(C)C(=O)C(O)=C[C@]5(C)[C@H]3[C@@H](O)[C@@H]1O)OC(=O)[C@H](OC(=O)C=C(C)C)[C@@H]24` [DEHYDROBRUSATOL], the IC50 is 2.5 µM in experiment [1]; 4.8 µM in experiment [2]; over 10 µM in experiment [3]; 3.3 µM in experiment [4]; 7.3 µM in experiment [5].

In the case of `C[C@@H]1C[C@H]2[C@@H]3CCC4=CC(=O)C=C[C@]4(C)[C@@]3(F)[C@@H](O)C[C@]2(C)[C@@]1(O)C(=O)CO` [DEXAMETHASONE], the IC50 in experiment [6] came out at 0.0023 µM.

With `COC(=O)[C@@]12OC[C@]34[C@H]([C@@H](O)[C@@H]1O)[C@@](C)(CC(=O)O)[C@H]([C@@H](C)C(=O)O)C[C@H]3OC(=O)[C@H](OC(=O)C=C(C)C)[C@@H]24` [JAVANIC ACID A], the IC50 in experiment [1], in experiment [2], in experiment [3], in experiment [4] and in experiment [5] was over 10 µM each time.

With `COC(=O)[C@@]12OC[C@]34[C@H]([C@@H](O)[C@@H]1O)[C@@]1(C)CC(=O)[C@H](O)[C@@H](C)[C@@H]1C[C@H]3OC(=O)[C@H](OC(=O)C=C(C)C)[C@@H]24` [JAVANICOLIDE E], the IC50 in experiment [1] was 1.49 µM; in experiment [2], 1.43 µM; in experiment [3], over 10 µM; in experiment [4], over 10 µM; in experiment [5], 6.36 µM.

As for `COC(=O)[C@@]12OC[C@]34[C@H]([C@@H](O)[C@@H]1O)[C@@]1(C)C[C@H](O)C(=O)[C@@H](C)[C@@H]1C[C@H]3OC(=O)[C@H](OC(=O)C=C(C)C)[C@@H]24` [JAVANICOLIDE H], the IC50 in experiment [1] is 0.23 µM; in experiment [2] it was 0.52 µM; in experiment [3], over 10 µM; in experiment [4], over 10 µM; in experiment [5] it was 0.95 µM.

Turning to `CC(=O)O[C@H]1C(=O)[C@@]2(C)[C@H]([C@H](OC(=O)c3ccccc3)[C@]3(O)C[C@H](OC(=O)[C@H](O)[C@@H](NC(=O)c4ccccc4)c4ccccc4)C(C)=C1C3(C)C)[C@]1(OC(C)=O)CO[C@@H]1C[C@@H]2O` [PACLITAXEL], in experiment [1], the IC50 was under 0.0001 µM.

The values are drawn from ChEMBL document CHEMBL2034945, “Bioactive quassinoids from the seeds of Brucea javanica” (J Nat Prod, 2012).
